{"source": "paper PMC3461162", "about": "(British Journal of Cancer, 2012)", "assay_type_in_all_cases": "in vivo, human", "key": {"[1]": {"test": "Phase I dose-escalation safety and tolerability: adverse events, DLTs, MTD", "method_in_brief": "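Multicentre, open-label, dose-escalation study. A single oral dose on day 1 was followed one week later by continuous twice-daily dosing, starting at 10 mg. The first three cohorts got solution, later cohorts tablets. AEs were graded by CTC v3.0 from consent to 30 days after stopping. DLT: a CTC grade 3 AE, or a laboratory abnormality with clinical signs, within 42 days (extended from 35). MTD: last dose below the non-tolerated dose.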"}, "[2]": {"test_system": "phosphorylation levels of 4E-BP1 on threonine^37/46 in peripheral blood mononuclear cells (PBMCs)", "test": "4E-BP1 phosphorylation in PBMCs", "conditions": "2 h post dose, MTD cohort (90 mg)", "method_in_brief": "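Adult patients with refractory advanced solid tumours or lymphoma got one oral dose on day 1, then continuous twice-daily dosing from one week later. They fasted at least 1 h before and after each dose. PBMCs were taken pre-dose and 2, 8 and 24 h post dose on day 1. Antibodies to the phosphorylated forms were used: AKT Ser473 by mesoscale detection, 4E-BP1 Thr37/46 by FACS.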"}, "[3]": {"test_system": "pAKT, p4E-BP1 and pS6 in tumour biopsies", "test": "Immunohistochemistry of paired pre- and post-dose tumour biopsies", "conditions": "two patients with baseline and post-dose tumour sample"}, "tumour glucose uptake": {"test_system": "tumour glucose uptake", "test": "Metabolic response by FDG-PET", "conditions": "day 35", "method_in_brief": "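FDG-PET was done at screening in solid-tumour patients with RECIST-measurable lesions and in all lymphoma patients. Percentage change in SUVmax from baseline was calculated. Metabolic response was defined as an SUVmax decrease >25% per EORTC criteria.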"}, "[4]": {"test_system": "advanced solid tumours or lymphomas", "test": "Tumour response by RECIST v1.0", "method_in_brief": "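Patients got a single oral dose on day 1, then continuous twice-daily dosing until disease progression or unmanageable toxicity. Baseline RECIST assessment used CT or MRI of chest, abdomen and pelvis before treatment, repeated every 8 weeks.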"}, "[5]": {"conditions": "90 mg BID tablet (n=11), CTCAE grade 1–2"}, "[6]": {"conditions": "90 mg BID tablet (n=11), CTCAE grade ⩾3"}, "[7]": {"conditions": "120 mg BID tablet (n=10), CTCAE grade 1–2"}, "[8]": {"conditions": "120 mg BID tablet (n=10), CTCAE grade ⩾3"}, "[9]": {"conditions": "CTCAE grade 3, all cohorts, a patient may have experienced more than one DLT"}, "[10]": {"conditions": "Total (n=49), Any grade occurring in cycle 1/2"}}, "note": "Several values for one entry are separate records, joined by “and”; a condition that tells them apart may be missing. Equal entries are not always repeated. Entries after “also recorded” stand apart in the source; their conditions may differ."}
{"compound": "COc1ccc(-c2ccc3c(N4CCOC[C@@H]4C)nc(N4CCOC[C@@H]4C)nc3n2)cc1CO", "note": "[AZD8055]", "values": [{"measurement": "Stomatitis: patients with AZD8055-related AE, n (%)", "setting": "[1]; 60 mg BID tablet (n=7), CTCAE grade ⩾3", "value": 0, "unit": "%"}, {"measurement": "Patients with DLT (grade 3 rise in transaminases)", "setting": "[1]; 90 mg BID tablet", "value": "1 and 1/9"}, {"measurement": "Fatigue: patients with AZD8055-related AE, n (%)", "setting": "[1]; [5]", "value": "1 (9) %"}, {"measurement": "Hyperglycaemia: patients with AZD8055-related AE, n (%)", "setting": "[1]; [5]", "value": "3 (27) %"}, {"measurement": "Increased ALT: patients with AZD8055-related AE, n (%)", "setting": "[1]; [5]", "value": "2 (18) %"}, {"measurement": "Increased AST: patients with AZD8055-related AE, n (%)", "setting": "[1]; [5]", "value": "1 (9) %"}, {"measurement": "Increased GGT: patients with AZD8055-related AE, n (%)", "setting": "[1]; [5]", "value": 0, "unit": "%"}, {"measurement": "Nausea: patients with AZD8055-related AE, n (%)", "setting": "[1]; [5]", "value": "2 (18) %"}, {"measurement": "Stomatitis: patients with AZD8055-related AE, n (%)", "setting": "[1]; [5]", "value": "2 (18) %"}, {"measurement": "Fatigue: patients with AZD8055-related AE, n (%)", "setting": "[1]; [6]", "value": 0, "unit": "%"}, {"measurement": "Hyperglycaemia: patients with AZD8055-related AE, n (%)", "setting": "[1]; [6]", "value": 0, "unit": "%"}, {"measurement": "Increased ALT: patients with AZD8055-related AE, n (%)", "setting": "[1]; [6]", "value": "1 (9) %"}, {"measurement": "Increased AST: patients with AZD8055-related AE, n (%)", "setting": "[1]; [6]", "value": "2 (18) %"}, {"measurement": "Increased GGT: patients with AZD8055-related AE, n (%)", "setting": "[1]; [6]", "value": "1 (9) %"}, {"measurement": "Nausea: patients with AZD8055-related AE, n (%)", "setting": "[1]; [6]", "value": 0, "unit": "%"}, {"measurement": "Stomatitis: patients with AZD8055-related AE, n (%)", "setting": "[1]; [6]", "value": 0, "unit": "%"}, {"measurement": "Patients with DLT (grade 3 rise in transaminases)", "setting": "[1]; 120 mg BID cohort, patients evaluable for DLT", "value": "3 and 3/9"}, {"measurement": "Fatigue: patients with AZD8055-related AE, n (%)", "setting": "[1]; [7]", "value": "2 (20) %"}, {"measurement": "Hyperglycaemia: patients with AZD8055-related AE, n (%)", "setting": "[1]; [7]", "value": "2 (20) %"}, {"measurement": "Increased ALT: patients with AZD8055-related AE, n (%)", "setting": "[1]; [7]", "value": "1 (10) %"}, {"measurement": "Increased AST: patients with AZD8055-related AE, n (%)", "setting": "[1]; [7]", "value": "1 (10) %"}, {"measurement": "Increased GGT: patients with AZD8055-related AE, n (%)", "setting": "[1]; [7]", "value": "1 (10) %"}, {"measurement": "Nausea: patients with AZD8055-related AE, n (%)", "setting": "[1]; [7]", "value": "1 (10) %"}, {"measurement": "Stomatitis: patients with AZD8055-related AE, n (%)", "setting": "[1]; [7]", "value": "2 (20) %"}, {"measurement": "Fatigue: patients with AZD8055-related AE, n (%)", "setting": "[1]; [8]", "value": 0, "unit": "%"}, {"measurement": "Hyperglycaemia: patients with AZD8055-related AE, n (%)", "setting": "[1]; [8]", "value": 0, "unit": "%"}, {"measurement": "Increased ALT: patients with AZD8055-related AE, n (%)", "setting": "[1]; [8]", "value": "2 (20) %"}, {"measurement": "Increased AST: patients with AZD8055-related AE, n (%)", "setting": "[1]; [8]", "value": "2 (20) %"}, {"measurement": "Increased GGT: patients with AZD8055-related AE, n (%)", "setting": "[1]; [8]", "value": 0, "unit": "%"}, {"measurement": "Nausea: patients with AZD8055-related AE, n (%)", "setting": "[1]; [8]", "value": 0, "unit": "%"}, {"measurement": "Stomatitis: patients with AZD8055-related AE, n (%)", "setting": "[1]; [8]", "value": 0, "unit": "%"}, {"measurement": "Non-tolerated dose", "setting": "[1]; BID, DLTs in 3/9 evaluable patients", "value": 120, "unit": "mg"}, {"measurement": "DLTs: Increased ALT, Total (%)", "setting": "[1]; [9]", "value": "3 (6) %"}, {"measurement": "DLTs: Increased AST, Total (%)", "setting": "[1]; [9]", "value": "3 (6) %"}, {"measurement": "Fatigue: patients with AZD8055-related AE, n (%)", "setting": "[1]; [10]", "value": "8 (16) %"}, {"measurement": "Hyperglycaemia: patients with AZD8055-related AE, n (%)", "setting": "[1]; [10]", "value": "6 (12) %"}, {"measurement": "Increased ALT: patients with AZD8055-related AE, n (%)", "setting": "[1]; [10]", "value": "11 (22) %"}, {"measurement": "Increased AST: patients with AZD8055-related AE, n (%)", "setting": "[1]; [10]", "value": "11 (22) %"}, {"measurement": "Increased GGT: patients with AZD8055-related AE, n (%)", "setting": "[1]; [10]", "value": "5 (10) %"}, {"measurement": "Nausea: patients with AZD8055-related AE, n (%)", "setting": "[1]; [10]", "value": "7 (14) %"}, {"measurement": "Stomatitis: patients with AZD8055-related AE, n (%)", "setting": "[1]; [10]", "value": "6 (12) %"}, {"measurement": "Fatigue: patients with AZD8055-related AE, n (%)", "setting": "[1]; Total (n=49), CTCAE grade 1–2", "value": "8 (16) %"}, {"measurement": "Hyperglycaemia: patients with AZD8055-related AE, n (%)", "setting": "[1]; Total (n=49), CTCAE grade 1–2", "value": "6 (12) %"}, {"measurement": "Increased ALT: patients with AZD8055-related AE, n (%)", "setting": "[1]; Total (n=49), CTCAE grade 1–2", "value": "5 (10) %"}, {"measurement": "Increased AST: patients with AZD8055-related AE, n (%)", "setting": "[1]; Total (n=49), CTCAE grade 1–2", "value": "4 (8) %"}, {"measurement": "Increased GGT: patients with AZD8055-related AE, n (%)", "setting": "[1]; Total (n=49), CTCAE grade 1–2", "value": "3 (6) %"}, {"measurement": "Nausea: patients with AZD8055-related AE, n (%)", "setting": "[1]; Total (n=49), CTCAE grade 1–2", "value": "7 (14) %"}, {"measurement": "Stomatitis: patients with AZD8055-related AE, n (%)", "setting": "[1]; Total (n=49), CTCAE grade 1–2", "value": "6 (12) %"}, {"measurement": "Fatigue: patients with AZD8055-related AE, n (%)", "setting": "[1]; Total (n=49), CTCAE grade ⩾3", "value": 0, "unit": "%"}, {"measurement": "Hyperglycaemia: patients with AZD8055-related AE, n (%)", "setting": "[1]; Total (n=49), CTCAE grade ⩾3", "value": 0, "unit": "%"}, {"measurement": "Increased ALT: patients with AZD8055-related AE, n (%)", "setting": "[1]; Total (n=49), CTCAE grade ⩾3", "value": "6 (12) %"}, {"measurement": "Increased AST: patients with AZD8055-related AE, n (%)", "setting": "[1]; Total (n=49), CTCAE grade ⩾3", "value": "7 (14) %"}, {"measurement": "Increased GGT: patients with AZD8055-related AE, n (%)", "setting": "[1]; Total (n=49), CTCAE grade ⩾3", "value": "2 (4) %"}, {"measurement": "Nausea: patients with AZD8055-related AE, n (%)", "setting": "[1]; Total (n=49), CTCAE grade ⩾3", "value": 0, "unit": "%"}, {"measurement": "Stomatitis: patients with AZD8055-related AE, n (%)", "setting": "[1]; Total (n=49), CTCAE grade ⩾3", "value": 0, "unit": "%"}, {"measurement": "Fatigue, AE assessed to be related to AZD8055, frequency", "setting": "[1]; all patients (n=49)", "value": 16, "unit": "%"}, {"measurement": "Maximum tolerated dose (MTD)", "setting": "[1]; oral, patients with advanced solid tumours or lymphomas", "value": 90, "unit": "mg BID"}, {"measurement": "Patients requiring dose reductions as a result of increased transaminases, assessed to be AZD8055-related", "setting": "[1]; three patients, one each in the 60, 90 and 120 mg BID tablet groups", "value": 6, "unit": "%"}, {"measurement": "Patients with a dose interruption", "setting": "[1]; within cycles 1 and 2, 11 patients, 7 because of an AE", "value": 22, "unit": "%"}, {"measurement": "Patients with transient decrease in p4E-BP1 in PBMC", "setting": "[2]", "value": "2/5"}, {"measurement": "Biomarker modulation for pAKT, p4E-BP1 and pS6 in tumour samples", "setting": "[3]", "value": "did not show conclusive evidence of biomarker modulation"}, {"measurement": "Patients with partial metabolic response by FDG-PET (decrease in SUVmax>25%)", "setting": "tumour glucose uptake; 40 mg tablet BID", "value": "2/5"}, {"measurement": "Patients with partial metabolic response by FDG-PET (decrease in SUVmax>25%)", "setting": "tumour glucose uptake; 60 mg BID", "value": "2/5"}, {"measurement": "Patients with partial metabolic response by FDG-PET (decrease in SUVmax>25%)", "setting": "tumour glucose uptake; 90 mg BID", "value": "1/7"}, {"measurement": "Patients with partial metabolic response by FDG-PET (decrease in SUVmax>25%)", "setting": "tumour glucose uptake; 120 mg BID", "value": "3/9"}, {"measurement": "Patients with stable disease for ⩾4 months", "setting": "[4]; 10 mg BID", "value": "1/5"}, {"measurement": "Patients with stable disease for ⩾4 months", "setting": "[4]; 60 mg BID", "value": "1/7"}, {"measurement": "Patients with stable disease for ⩾4 months", "setting": "[4]; 90 mg BID", "value": "1/11"}, {"measurement": "Patients with stable disease for ⩾4 months", "setting": "[4]; all cohorts", "value": "Seven"}, {"measurement": "RECIST complete or partial responses", "setting": "[4]; all cohorts", "value": "no RECIST responses were seen; also recorded: No complete or partial responses were observed"}, {"measurement": "Duration of stable disease, range", "setting": "[4]; seven patients with stable disease for ⩾4 months", "value": "115 to 398", "unit": "days"}]}
